{
  "source": "ChEMBL document CHEMBL3259701",
  "about": "“Siderophore receptor-mediated uptake of lactivicin analogues in gram-negative bacteria” (J Med Chem, 2014)",
  "key": {"[1]": {"tested_on": "Pseudomonas aeruginosa", "experiment": "Antibacterial activity against Pseudomonas aeruginosa PAO1 by CLSI broth microdilution method", "format": "functional"}, "[2]": {"tested_on": "Pseudomonas aeruginosa", "experiment": "Antibacterial activity against Pseudomonas aeruginosa PAO1 harboring siderophore receptor fpvA mutant in Mueller-Hinton broth medium by CLSI broth microdilution method", "format": "functional", "how_it_was_run": "(§1)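 MIC by CLSI broth microdilution in standard Mueller Hinton broth. Tested against wild-type P. aeruginosa PAO1 and an isogenic panel lacking one or more siderophore receptors.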"}, "[3]": {"tested_on": "Pseudomonas aeruginosa", "experiment": "Ratio of MIC for Pseudomonas aeruginosa PAO1 harboring siderophore receptor piuA and fpvA double mutant in MHB medium to MIC for Pseudomonas aeruginosa PAO1 harboring siderophore receptor piuA and fpvA double mutant in medium containing low-Fe by CLSI broth microdilution method", "format": "functional"}, "[4]": {"tested_on": "Pseudomonas aeruginosa", "experiment": "Antibacterial activity against Pseudomonas aeruginosa PAO1 harboring siderophore receptor pirA mutant in medium containing aztreonam and low-Fe by CLSI broth microdilution method", "format": "functional"}, "[5]": {"experiment": "Displacement of fluorescent Bocillin FL from Pseudomonas aeruginosa PBP3"}, "[6]": {"tested_on": "Pseudomonas aeruginosa", "experiment": "Antibacterial activity against Pseudomonas aeruginosa PAO1 harboring siderophore receptor piuA and pfeA double mutant in medium containing low-Fe by CLSI broth microdilution method", "format": "functional", "how_it_was_run": "(§2)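 MIC by CLSI broth microdilution in a modified Mueller Hinton broth depleted of iron to mimic the low-iron in vivo environment. Tested against PAO1 and isogenic strains lacking one or more siderophore receptors.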"}, "[7]": {"tested_on": "Pseudomonas aeruginosa", "experiment": "Ratio of MIC for Pseudomonas aeruginosa PAO1 harboring siderophore receptor piuA and fpvA double mutant to MIC for wild type Pseudomonas aeruginosa PAO1 in Mueller-Hinton broth medium by CLSI broth microdilution method", "format": "functional", "how_it_was_run": "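Broth microdilution MIC per CLSI in standard Mueller-Hinton broth, run against wild-type P. aeruginosa PAO1 and isogenic PAO1 strains lacking one or more siderophore receptors. Value is the mutant-strain MIC divided by the PAO1 MIC.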"}, "[8]": {"tested_on": "Pseudomonas aeruginosa", "experiment": "Antibacterial activity against Pseudomonas aeruginosa PAO1 in Mueller-Hinton broth medium by CLSI broth microdilution method", "format": "functional", "how_it_was_run": "as §1"}, "[9]": {"tested_on": "Pseudomonas aeruginosa", "experiment": "Ratio of MIC for Pseudomonas aeruginosa PAO1 harboring siderophore receptor fpvA mutant to MIC for wild type Pseudomonas aeruginosa PAO1 in Mueller-Hinton broth medium by CLSI broth microdilution method", "format": "functional", "how_it_was_run": "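Receptor-deficient PAO1 strain MIC divided by parent PAO1 MIC. Both MICs were obtained by CLSI broth microdilution in standard Mueller Hinton broth. A shift greater than 4× was taken to indicate that the deleted receptor(s) take part in drug uptake.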"}, "[10]": {"tested_on": "Acinetobacter baumannii", "experiment": "Antibacterial activity against Acinetobacter baumannii AB-3167 by CLSI broth microdilution method", "format": "functional"}, "[11]": {"tested_on": "Pseudomonas aeruginosa", "experiment": "Antibacterial activity against Pseudomonas aeruginosa PAO1 harboring siderophore receptor pirA mutant in Mueller-Hinton broth medium by CLSI broth microdilution method", "format": "functional", "how_it_was_run": "as §1"}, "[12]": {"tested_on": "Pseudomonas aeruginosa", "experiment": "Antibacterial activity against Pseudomonas aeruginosa PAO1 harboring siderophore receptor piuA mutant in medium containing aztreonam and low-Fe by CLSI broth microdilution method", "format": "functional"}, "[13]": {"tested_on": "Pseudomonas aeruginosa", "experiment": "Antibacterial activity against Pseudomonas aeruginosa PAO1 harboring siderophore receptor piuA and fptA double mutant in medium containing aztreonam and low-Fe by CLSI broth microdilution method", "format": "functional"}, "[14]": {"tested_on": "Pseudomonas aeruginosa", "experiment": "Antibacterial activity against Pseudomonas aeruginosa PAO1 harboring siderophore receptor piuA and fptA double mutant in Mueller-Hinton broth medium by CLSI broth microdilution method", "format": "functional", "how_it_was_run": "as §1"}, "[15]": {"tested_on": "Pseudomonas aeruginosa", "experiment": "Ratio of MIC for Pseudomonas aeruginosa PAO1 harboring siderophore receptor piuA and pfeA double mutant to MIC for wild type Pseudomonas aeruginosa PAO1 in medium containing aztreonam and low-Fe by CLSI broth microdilution method", "format": "functional"}, "[16]": {"tested_on": "Pseudomonas aeruginosa", "experiment": "Ratio of MIC for wild type Pseudomonas aeruginosa PAO1 in MHB medium to MIC for wild type Pseudomonas aeruginosa PAO1 in medium containing low-Fe by CLSI broth microdilution method", "format": "functional", "how_it_was_run": "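MICs for wild-type P. aeruginosa PAO1 were determined by CLSI broth microdilution in standard Mueller Hinton broth and, in parallel, in a modified broth depleted of iron to mimic the low-iron in vivo environment. The ratio compares the MIC in standard MHB with the MIC in iron-depleted broth.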"}, "[17]": {"tested_on": "Pseudomonas aeruginosa", "experiment": "Antibacterial activity against Pseudomonas aeruginosa PAO1 harboring siderophore receptor piuA and pirA double mutant in medium containing aztreonam and low-Fe by CLSI broth microdilution method", "format": "functional"}, "[18]": {"tested_on": "Pseudomonas aeruginosa", "experiment": "Antibacterial activity against Pseudomonas aeruginosa PAO1 harboring siderophore receptor piuA mutant in medium containing low-Fe by CLSI broth microdilution method", "format": "functional", "how_it_was_run": "as §2"}, "[19]": {"tested_on": "Escherichia coli", "experiment": "Antibacterial activity against Escherichia coli DH5alpha expressing beta-lactamase SHV-12 by CLSI broth microdilution method", "format": "functional", "settings": "DH5[alpha]"}, "[20]": {"tested_on": "Pseudomonas aeruginosa", "experiment": "Antibacterial activity against Pseudomonas aeruginosa PAO1 harboring siderophore receptor fptA mutant in medium containing low-Fe by CLSI broth microdilution method", "format": "functional", "how_it_was_run": "as §2"}, "[21]": {"tested_on": "Pseudomonas aeruginosa", "experiment": "Ratio of MIC for Pseudomonas aeruginosa PAO1 harboring siderophore receptor fptA mutant in MHB medium to MIC for Pseudomonas aeruginosa PAO1 harboring siderophore receptor fptA mutant in medium containing low-Fe by CLSI broth microdilution method", "format": "functional"}, "[22]": {"tested_on": "Pseudomonas aeruginosa", "experiment": "Ratio of MIC for Pseudomonas aeruginosa PAO1 harboring siderophore receptor piuA and pirA double mutant to MIC for wild type Pseudomonas aeruginosa PAO1 in medium containing aztreonam and low-Fe by CLSI broth microdilution method", "format": "functional"}, "[23]": {"tested_on": "Pseudomonas aeruginosa", "experiment": "Ratio of MIC for Pseudomonas aeruginosa PAO1 harboring siderophore receptor piuA and fptA double mutant to MIC for wild type Pseudomonas aeruginosa PAO1 in medium containing low-Fe by CLSI broth microdilution method", "format": "functional", "how_it_was_run": "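CLSI broth microdilution MICs in a modified Mueller-Hinton broth depleted of iron to mimic low in vivo iron. Tested against wild-type PAO1 and isogenic siderophore receptor knockout strains. Reported as the knockout-strain MIC divided by the PAO1 MIC in the same iron-depleted medium.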"}, "[24]": {"tested_on": "Pseudomonas aeruginosa", "experiment": "Ratio of MIC for Pseudomonas aeruginosa PAO1 harboring siderophore receptor pirA mutant to MIC for wild type Pseudomonas aeruginosa PAO1 in medium containing low-Fe by CLSI broth microdilution method", "format": "functional", "how_it_was_run": "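Ratio of strain MIC to PAO1 MIC. Both MICs were obtained by CLSI broth microdilution in iron-depleted modified Mueller Hinton broth. A shift greater than 4× versus the parent was read as the deleted receptor(s) taking part in uptake.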"}, "[25]": {"tested_on": "Pseudomonas aeruginosa", "experiment": "Ratio of MIC for Pseudomonas aeruginosa PAO1 harboring siderophore receptor piuA mutant in MHB medium to MIC for Pseudomonas aeruginosa PAO1 harboring siderophore receptor piuA mutant in medium containing low-Fe by CLSI broth microdilution method", "format": "functional"}, "[26]": {"tested_on": "Pseudomonas aeruginosa", "experiment": "Antibacterial activity against Pseudomonas aeruginosa PAO1 harboring siderophore receptor piuA, pfeA and pirA mutant in Mueller-Hinton broth medium by CLSI broth microdilution method", "format": "functional", "how_it_was_run": "as §1"}, "[27]": {"tested_on": "Pseudomonas aeruginosa", "experiment": "Antibacterial activity against Pseudomonas aeruginosa PAO1 harboring siderophore receptor piuA and fptA double mutant in medium containing low-Fe by CLSI broth microdilution method", "format": "functional", "how_it_was_run": "as §2"}, "[28]": {"tested_on": "Pseudomonas aeruginosa", "experiment": "Antibacterial activity against Pseudomonas aeruginosa PAO1 harboring siderophore receptor pirA and pfeA double mutant in Mueller-Hinton broth medium by CLSI broth microdilution method", "format": "functional", "how_it_was_run": "as §1"}, "[29]": {"tested_on": "Pseudomonas aeruginosa", "experiment": "Ratio of MIC for Pseudomonas aeruginosa PAO1 harboring siderophore receptor piuA and fpvA double mutant to MIC for wild type Pseudomonas aeruginosa PAO1 in medium containing aztreonam and low-Fe by CLSI broth microdilution method", "format": "functional"}, "[30]": {"experiment": "Displacement of fluorescent Bocillin FL from Pseudomonas aeruginosa PBP2"}, "[31]": {"tested_on": "Pseudomonas aeruginosa", "experiment": "Ratio of MIC for Pseudomonas aeruginosa PAO1 harboring siderophore receptor piuA and pirA double mutant in MHB medium to MIC for Pseudomonas aeruginosa PAO1 harboring siderophore receptor piuA and pirA double mutant in medium containing low-Fe by CLSI broth microdilution method", "format": "functional"}},
  "data": [
    {"smiles": "CC(C)(O/N=C(\\C(=O)N[C@H]1CON(C2(C(=O)O)C[C@H](N3C(=O)c4cc(O)c(O)cc4C3=O)C(=O)O2)C1=O)c1csc(N)n1)C(=O)O", "note": "(stereo partly specified)", "values": [
      {"measurement": "MIC", "setting": "[1]", "value": 0.5, "unit": "µg/mL"},
      {"measurement": "MIC", "setting": "[2]", "value": 16, "unit": "µg/mL"},
      {"measurement": "Ratio", "setting": "[3]", "value": 64},
      {"measurement": "MIC", "setting": "[4]", "value": 4, "unit": "µg/mL"},
      {"measurement": "IC50", "setting": "[5]", "value": 0.046, "unit": "µM"},
      {"measurement": "MIC", "setting": "[6]", "value": 0.125, "unit": "µg/mL"},
      {"measurement": "Ratio", "setting": "[7]", "value": 32},
      {"measurement": "MIC", "setting": "[8]", "value": 0.5, "unit": "µg/mL"},
      {"measurement": "Ratio", "setting": "[9]", "value": 32},
      {"measurement": "MIC", "setting": "[10]", "value": 0.06, "unit": "µg/mL"},
      {"measurement": "MIC", "setting": "[11]", "value": 0.5, "unit": "µg/mL"},
      {"measurement": "MIC", "setting": "[12]", "value": 4, "unit": "µg/mL"},
      {"measurement": "MIC", "setting": "[13]", "value": 4, "unit": "µg/mL"},
      {"measurement": "MIC", "setting": "[14]", "value": 8, "unit": "µg/mL"},
      {"measurement": "Ratio", "setting": "[15]", "value": 1},
      {"measurement": "Ratio", "setting": "[16]", "value": 16},
      {"measurement": "MIC", "setting": "[17]", "value": 4, "unit": "µg/mL"},
      {"measurement": "MIC", "setting": "[18]", "value": 0.125, "unit": "µg/mL"},
      {"measurement": "MIC", "setting": "[19]", "value": 0.015, "unit": "µg/mL"},
      {"measurement": "MIC", "setting": "[20]", "value": 0.06, "unit": "µg/mL"},
      {"measurement": "Ratio", "setting": "[21]", "value": 64},
      {"measurement": "Ratio", "setting": "[22]", "value": 1},
      {"measurement": "Ratio", "setting": "[23]", "value": ">=16"},
      {"measurement": "Ratio", "setting": "[24]", "value": 1},
      {"measurement": "Ratio", "setting": "[25]", "value": 64},
      {"measurement": "MIC", "setting": "[26]", "value": 16, "unit": "µg/mL"},
      {"measurement": "MIC", "setting": "[27]", "value": 0.5, "unit": "µg/mL"},
      {"measurement": "MIC", "setting": "[28]", "value": 0.5, "unit": "µg/mL"},
      {"measurement": "Ratio", "setting": "[29]", "value": 1},
      {"measurement": "IC50", "setting": "[30]", "value": 3.7, "unit": "µM"},
      {"measurement": "Ratio", "setting": "[31]", "value": 64}
    ]}
  ]
}
